Measurements taken from ChEMBL document CHEMBL4011662 (J Med Chem, 2017).

Legend:
Format in all cases: cell-based
[1] = target: T1, Probable G-protein coupled receptor 34 (Homo sapiens, UniProt Q9UPC5); assay: Intrinsic activity at human GPR34 expressed in HEK293 cells co-transfected with AP-TGFalpha/chimeric Galphaq/i1 assessed as induction of AP-TGFalpha release after 1 hr relative to O-(Hydroxy(((2R,3R)-2-(((3-(2-((3-phenoxybenzyl)oxy)phenyl)- propanoyl)oxy)methyl)tetrahydro-2H-pyran-3-yl)oxy)phosphoryl)- L-serine
T1 sequence (Q9UPC5 whole entry): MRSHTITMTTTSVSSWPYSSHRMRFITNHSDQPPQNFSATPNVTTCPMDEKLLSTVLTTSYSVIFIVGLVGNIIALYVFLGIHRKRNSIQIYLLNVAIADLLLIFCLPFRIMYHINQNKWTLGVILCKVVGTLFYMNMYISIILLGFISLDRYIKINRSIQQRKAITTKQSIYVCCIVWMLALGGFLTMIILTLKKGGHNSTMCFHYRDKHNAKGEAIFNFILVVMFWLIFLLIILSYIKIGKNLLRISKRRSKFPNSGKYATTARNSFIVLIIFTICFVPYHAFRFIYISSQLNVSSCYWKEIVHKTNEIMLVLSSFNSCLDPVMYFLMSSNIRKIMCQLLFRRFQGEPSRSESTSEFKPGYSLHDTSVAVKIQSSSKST

[2] = target: T1, Probable G-protein coupled receptor 34; assay: Agonist activity at human GPR34 expressed in HEK293 cells co-transfected with AP-TGFalpha/chimeric Galphaq/i1 assessed as induction of AP-TGFalpha release after 1 hr relative to control
How it was run: (§1)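 Same AP-TGFα shedding set-up in HEK293A (human GPR34 for line 2, mouse for line 4). Release was the %AP-TGFα in medium minus vehicle, then minus the mock-transfected response. Emax (% AP-TGFα release) and LogEC50 came from four-parameter sigmoid fits of plateau or semiplateau curves, as mean ± SEM of n independent experiments.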

[3] = target: Probable G-protein coupled receptor 34 (Mus musculus) (UniProt Q9R1K6); assay: Agonist activity at mouse GPR34 expressed in HEK293 cells co-transfected with AP-TGFalpha/chimeric Galphaq/i1 assessed as induction of ectodomain shedding of membrane bound AP-TGFalpha after 1 hr relative to control; how it was run: as §1
Chain of Probable G-protein coupled receptor 34 (Mus musculus) (Q9R1K6 whole entry, the tested form may be a part): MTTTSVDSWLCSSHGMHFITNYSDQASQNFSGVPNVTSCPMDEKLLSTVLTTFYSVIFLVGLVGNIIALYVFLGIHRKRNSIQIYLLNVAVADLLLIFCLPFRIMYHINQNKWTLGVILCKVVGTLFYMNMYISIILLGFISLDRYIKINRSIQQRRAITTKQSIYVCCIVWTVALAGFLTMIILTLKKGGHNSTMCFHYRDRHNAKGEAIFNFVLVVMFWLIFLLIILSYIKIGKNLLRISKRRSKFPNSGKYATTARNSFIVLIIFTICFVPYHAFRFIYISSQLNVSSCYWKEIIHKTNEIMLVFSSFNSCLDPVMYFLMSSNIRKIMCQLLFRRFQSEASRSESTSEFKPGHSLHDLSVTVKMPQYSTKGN

[4] = target: T1, Probable G-protein coupled receptor 34; assay: Agonist activity at human GPR34 expressed in HEK293 cells co-transfected with AP-TGFalpha/chimeric Galphaq/i1 assessed as induction of AP-TGFalpha release after 1 hr
How it was run: (§2)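 HEK293A cells transiently co-transfected with AP-TGFα, chimeric Gαq/i1 and GPR34 (human for line 1, mouse for line 3) or empty vector (mock). After 24 h, cells were suspended in HBSS with 5 mM HEPES pH 7.4 and preincubated 30 min with 10 μM (final) Ki16425. Compounds in HBSS with 0.01% fatty acid-free BSA were added for 1 h at 37 °C. AP activity in medium and on cells was read as OD405 with p-NPP after 1 h at room temperature.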

[5] = target: Probable G-protein coupled receptor 34 (Mus musculus, UniProt Q9R1K6); assay: Agonist activity at mouse GPR34 expressed in HEK293 cells co-transfected with AP-TGFalpha/chimeric Galphaq/i1 assessed as induction of ectodomain shedding of membrane bound AP-TGFalpha after 1 hr; how it was run: as §2
Chain of Probable G-protein coupled receptor 34 (Mus musculus, UniProt Q9R1K6) (Q9R1K6 whole entry, the tested form may be a part): as above

[6] = target: Probable G-protein coupled receptor 34 (Mus musculus) (UniProt Q9R1K6); assay: Intrinsic activity at mouse GPR34 expressed in HEK293 cells co-transfected with AP-TGFalpha/chimeric […] assessed as induction of ectodomain shedding of membrane bound AP-TGFalpha after 1 hr relative to O-(Hydroxy(((2R,3R)-2-(((3-(2-((3-phenoxybenzyl)oxy)phenyl)- propanoyl)oxy)methyl)tetrahydro-2H-pyran-3-yl)oxy)phosphoryl)- L-serine
How it was run: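 Relative intrinsic activity (RIA) was Emax/EC50 relative to that of a positive control agonist, whose RIA is defined as 1. Emax and EC50 came from sigmoid fits of receptor-specific AP-TGFα release in the HEK293A shedding assay, with human GPR34 for line 5 and mouse GPR34 for line 6, after 1 h at 37 °C.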

| Intrinsic activity [1] | Emax [2] [%] | Emax [3] [%] | EC50 ([4]; read-out: EC50) [nM] | EC50 ([4]; read-out: pEC50 (converted)) [nM] | EC50 [5] [nM] | Intrinsic activity [6] | Structure (SMILES) |
| --- | --- | --- | --- | --- | --- | --- | --- |
| 1.7 | 21.7 | 19.4 | 90 | 95.5 | 220 | 0.48 | N[C@@H](COP(=O)(O)OCCCOC(=O)CCc1ccccc1OCc1cccc(Oc2ccccc2)c1)C(=O)O |
|  |  | 19.1 |  |  | 100 | 0.82 | N[C@@H](COP(=O)(O)OCCCOC(=O)CCc1ccccc1OCc1cccc(Oc2ccc(I)cc2)c1)C(=O)O |
|  |  | 21.3 |  |  | 2700 | 0.089 | Nc1ccc(Oc2cccc(COc3ccccc3CCC(=O)OCCCOP(=O)(O)OC[C@H](N)C(=O)O)c2)cc1 |
|  |  | 18 |  |  | 110 | 0.71 | N[C@@H](COP(=O)(O)OCCCOC(=O)CCc1ccccc1OCc1cccc(Oc2ccc(Cl)c(Cl)c2)c1)C(=O)O |
|  |  | 17.7 |  |  | 82 | 0.97 | N[C@@H](COP(=O)(O)OCCCOC(=O)CCc1ccccc1OCc1cccc(Oc2ccc(Br)cc2)c1)C(=O)O |
| 9.8 | 22.1 | 18.2 | 27 |  | 39 | 3.7 | Cc1ccc(Oc2cccc(COc3ccccc3CCC(=O)OCCCOP(=O)(O)OC[C@H](N)C(=O)O)c2)cc1 |
| 1.2 | 22 | 20.3 | 180 |  | 650 | 0.28 | Cc1ccccc1Oc1cccc(COc2ccccc2CCC(=O)OCCCOP(=O)(O)OC[C@H](N)C(=O)O)c1 |
|  |  | 18.7 |  |  | 120 | 0.66 | N[C@@H](COP(=O)(O)OCCCOC(=O)CCc1ccccc1OCc1cccc(Oc2ccc(F)cc2)c1)C(=O)O |
| 1.2 | 24.2 | 21.3 | 230 |  | 550 | 0.29 | Cc1cccc(Oc2cccc(COc3ccccc3CCC(=O)OCCCOP(=O)(O)OC[C@H](N)C(=O)O)c2)c1 |
|  |  | 19.9 |  |  | 210 | 0.39 | CC(C)(C)c1cccc(Oc2cccc(COc3ccccc3CCC(=O)OCCCOP(=O)(O)OC[C@H](N)C(=O)O)c2)c1 |
|  |  | 17.1 |  |  | 170 | 0.53 | N[C@@H](COP(=O)(O)OCCCOC(=O)CCc1ccccc1OCc1cccc(Oc2cccc(Cl)c2)c1)C(=O)O |

The remaining lines, values behind:

| Structure (SMILES) | Intrinsic activity [1] | Emax [2] [%] | Emax [3] [%] | EC50 ([4]; read-out: EC50) [nM] | EC50 ([4]; read-out: pEC50 (converted)) [nM] | EC50 [5] [nM] | Intrinsic activity [6] |
| --- | --- | --- | --- | --- | --- | --- | --- |
| N[C@@H](COP(=O)(O)O[C@@H]1CCCO[C@@H]1COC(=O)CCc1ccccc1OCc1cccc(Oc2ccccc2)c1)C(=O)O | 1 | 25.6 | 21.3 | 150 |  | 180 | 1 |
| N[C@@H](COP(=O)(O)OCCCOC(=O)CCc1ccccc1OCc1cccc(Oc2ccc(Cl)cc2)c1)C(=O)O |  |  | 17.8 |  |  | 120 | 0.76 |
| N#Cc1ccc(Oc2cccc(COc3ccccc3CCC(=O)OCCCOP(=O)(O)OC[C@H](N)C(=O)O)c2)cc1 |  |  | 18.3 |  |  | 2000 | 0.041 |
| CCCCCCCCCCCOc1ccccc1CCC(=O)OCCCOP(=O)(O)OC[C@H](N)C(=O)O |  |  | 14.6 |  |  | 1600 | 0.04 |
| N[C@@H](COP(=O)(O)OCCCOC(=O)CCc1ccccc1OCc1cccc(OCc2ccccc2)c1)C(=O)O |  |  |  |  |  | > 3000 |  |
| CC(C)(C)c1cccc(-c2ccc(Oc3cccc(COc4ccccc4CCC(=O)OCCCOP(=O)(O)OC[C@H](N)C(=O)O)c3)cc2)c1 | 8.6 | 18.8 | 15.9 | 15 |  | 14 | 7.7 |
| CCCCCCOCC#CCOc1ccccc1CCC(=O)OCCCOP(=O)(O)OC[C@H](N)C(=O)O |  |  |  |  |  | > 3000 |  |
| CC(C)(C)c1ccccc1Oc1cccc(COc2ccccc2CCC(=O)OCCCOP(=O)(O)OC[C@H](N)C(=O)O)c1 |  |  |  |  |  | > 3000 |  |
| N[C@@H](COP(=O)(O)OCCCOC(=O)CCc1ccccc1OCc1cccc(-c2ccccc2)c1)C(=O)O |  |  |  |  |  | > 3000 |  |
| CCc1ccc(Oc2cccc(COc3ccccc3CCC(=O)OCCCOP(=O)(O)OC[C@H](N)C(=O)O)c2)cc1 |  |  | 19.3 |  |  | 180 | 0.42 |
| CCCCCCOc1ccc(-c2ccc(Oc3cccc(COc4ccccc4CCC(=O)OCCCOP(=O)(O)OC[C@H](N)C(=O)O)c3)cc2)cc1 |  |  | 17.4 |  |  | 49 | 3.4 |
| N[C@@H](COP(=O)(O)OCCCOC(=O)CCc1ccccc1OCc1cccc(Cc2ccccc2)c1)C(=O)O |  |  | 14.5 |  |  | 1300 | 0.077 |
| CC(C)(C)c1ccc(-c2ccc(Oc3cccc(COc4ccccc4CCC(=O)OCCCOP(=O)(O)OC[C@H](N)C(=O)O)c3)cc2)cc1 |  |  | 16.5 |  |  | 7.9 | 21 |
| N[C@@H](COP(=O)(O)OCCCOC(=O)CCc1ccccc1OCc1cccc(Oc2ccc(-c3ccccc3)cc2)c1)C(=O)O | 2.1 | 23 | 17.8 | 78 |  | 45 | 2.2 |
| N[C@@H](COP(=O)(O)OCCCOC(=O)CCc1ccccc1OCCCCCCOc1ccccc1)C(=O)O |  |  | 20.7 |  |  | 1200 | 0.071 |
| CCCCCCCC/C=C\CCCCCCCC(=O)OC[C@@H](O)COP(=O)(O)OC[C@H](N)C(=O)O |  |  | 14 |  |  |  | 0.26 |
| CCCCCCOc1cccc(COc2ccccc2CCC(=O)OCCCOP(=O)(O)OC[C@H](N)C(=O)O)c1 |  |  |  |  |  | > 3000 |  |
| N[C@@H](COP(=O)(O)OCCCOC(=O)CCc1ccccc1OCCCCOc1ccccc1)C(=O)O |  |  | 6.1 |  |  | 1700 | 0.033 |
| N[C@@H](COP(=O)(O)OCCCOC(=O)CCc1ccccc1OCc1cccc(Oc2ccc(-c3ccc(-c4ccccc4)cc3)cc2)c1)C(=O)O | 3.2 | 17 | 11.6 | 41 |  | 18 | 4.3 |
| N[C@@H](COP(=O)(O)OCCCOC(=O)CCc1ccccc1OCc1cccc(Oc2ccccc2Cl)c1)C(=O)O |  |  | 19.8 |  |  | 1200 | 0.069 |
| CC(C)(C)c1ccc(Oc2cccc(COc3ccccc3CCC(=O)OCCCOP(=O)(O)OC[C@H](N)C(=O)O)c2)cc1 | 0.7 | 28.2 | 16.9 | 300 |  | 900 | 0.079 |
| N[C@@H](COP(=O)(O)OCCCOC(=O)CCc1ccccc1OCc1cccc(OC2CCCCC2)c1)C(=O)O |  |  | 18.8 |  |  | 800 | 0.11 |
| COc1ccc(Oc2cccc(COc3ccccc3CCC(=O)OCCCOP(=O)(O)OC[C@H](N)C(=O)O)c2)cc1 |  |  | 16.6 |  |  | 260 | 0.28 |
| CCCCCCCC/C=C\CCCCCCCC(=O)OCCCOP(=O)(O)OC[C@H](N)C(=O)O |  |  |  |  |  | > 3000 |  |
| Cc1ccccc1-c1ccc(Oc2cccc(COc3ccccc3CCC(=O)OCCCOP(=O)(O)OC[C@H](N)C(=O)O)c2)cc1 |  |  | 13.4 |  |  | 78 | 0.94 |
